Experimental data: ChEMBL document CHEMBL3992563, “Piperazines as nootropic agents: New derivatives of the potent cognition-enhancer DM235 carrying hydrophilic substituents” (Bioorg Med Chem, 2017)

What was measured:
[1] = system: Mus musculus; experiment: Cognition enhancing effect in ip dosed mouse assessed as reversal of scopolamine-induced amnesia treated 20 mins prior to training session followed by scopolamine challenge immediately after training session by passive avoidance test; format: functional; conditions: read-out: MED
[2] = system: Mus musculus; experiment: Cognition enhancing effect in […] mouse assessed as reversal of scopolamine-induced amnesia by measuring difference between training session and retention session time at MED treated 20 mins prior to training session followed by scopolamine challenge immediately after training session by passive avoidance test
[3] = Half life in PBS at 1 uM by LC-MS/MS analysis; format: physicochemical
Procedure, shortened: (§1)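 Analyte at 1 µM final in PBS or in plasma from male Sprague-Dawley rats (plasma stored at −80 °C), incubated at 37 °C. Sampled in triplicate at 0, 30, 60 and 120 min, then internal standard added. Quantified by ESI-positive LC-MS/MS in MRM mode (C18 column, formic acid/acetonitrile gradient) against calibration from 0–1.00 µM. Enalapril checked plasma hydrolytic activity; t1/2 extrapolated from concentration-time curves.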

[4] = Half life in Sprague-Dawley rat plasma at 1 uM by LC-MS/MS analysis; format: ADME, cell-free; procedure, shortened: as §1
[5] = system: Mus musculus; experiment: Toxicity in sc dosed CD-1 albino mouse assessed as effect on motor co-ordination at cognition enhancing MED by rota rod test; format: organism-based; conditions: in vivo
[6] = system: Mus musculus; experiment: (§2) Cognition enhancing effect in sc dosed CD-1 albino mouse assessed as reversal of scopolamine-induced amnesia treated 20 mins prior to training session followed by scopolamine challenge immediately after training session by passive avoidance test; format: functional; conditions: CD-1, sc, read-out: MED
Procedure, shortened: (§3)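 Mouse passive-avoidance test using a modified Jarvik–Kopp protocol. Drug in saline with 10% DMSO, given s.c. 20 min before training in a 1:10 dilution series up to 10 mg/kg. Scopolamine 1.5 mg/kg i.p. given right after the punishment/training session. Saline controls got an extra saline injection. Each value is the mean of 12–14 mice; the read-out is minimal effective dose.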

[7] = system: Mus musculus; experiment: Toxicity in sc dosed CD-1 albino mouse assessed as gross behavior abnormality at cognition enhancing MED; format: organism-based; conditions: in vivo
[8] = system: Mus musculus; experiment: Toxicity in sc dosed CD-1 albino mouse assessed as effect on spontaneous motility at cognition enhancing MED by hole-board test; format: organism-based; conditions: in vivo
[9] = system: Mus musculus; experiment: as §2, with “amnesia by measuring difference between training session and retention session time at MED” for “amnesia”; format: functional; procedure, shortened: as §3
[10] = system: Mus musculus; experiment: Potency index, ratio of piracetam MED to compound MED for cognition enhancing effect in sc dosed CD-1 albino mouse; format: functional
[11] = Stability in Sprague-Dawley rat plasma assessed as parent compound remaining at 1 uM after 60 mins by LC-MS/MS analysis; format: ADME, cell-free; conditions: read-out: Stability; procedure, shortened: as §1
[12] = system: Plasma; experiment: Drug level in Sprague-Dawley rat plasma treated with (4-Acetyl-1-(4-fluorophenylsulfonyl)piperazin-2-yl)methyl acetate at 1 uM after 60 mins by LC-MS/MS analysis; format: ADME, cell-free; conditions: 1 h; procedure, shortened: as §1
[13] = Stability in Sprague-Dawley rat plasma assessed as parent compound remaining at 1 uM after 2 hrs by LC-MS/MS analysis; format: ADME, cell-free; conditions: read-out: Stability; procedure, shortened: as §1
[14] = system: Plasma; experiment: Drug metabolism in Sprague-Dawley rat plasma assessed as 1-(4-(4-Fluorophenylsulfonyl)-2-(hydroxymethyl)piperazin-1-yl)ethanone formation at 1 uM after 60 mins by LC-MS/MS analysis; format: ADME, cell-free; conditions: 1 h; procedure, shortened: as §1
[15] = system: Plasma; experiment: Drug level in Sprague-Dawley rat plasma treated with (4-Benzoyl-1-propionylpiperazin-2-yl)methyl acetate at 1 uM after 60 mins by LC-MS/MS analysis; format: ADME, cell-free; conditions: 1 h; procedure, shortened: as §1

SMILES | half-life at 1 µM [3] [h] | half-life at 1 µM [4] [h] | remaining at 1 h, 1 µM [11] [%] | Drug metabolism [12] | remaining at 2 h, 1 µM [13] [%] | Drug metabolism [14] | Drug metabolism [15] | minimal effective dose [1] [mg/kg] | Time [2] [s] | Activity [5] | minimal effective dose [6] [mg/kg] | Activity [7] | Activity [8] | Time [9] [s] | Ratio [10]
CC(=O)N1CCN(S(=O)(=O)c2ccc(F)cc2)C(C)C1 (centres undefined) |  |  |  |  |  |  |  | 0.1 | 82.6 |  |  |  |  |  | 
CC(=O)N1CCN(S(=O)(=O)c2ccc(F)cc2)CC1C (centres undefined) |  |  |  |  |  |  |  | 1 | 83.9 |  |  |  |  |  | 
CCC(=O)N1CCN(C(=O)c2ccccc2)C(C)C1 (centres undefined) |  |  |  |  |  |  |  | 0.1 | 60.2 |  |  |  |  |  | 
CCC(=O)N1CCN(C(=O)c2ccccc2)CC1C (centres undefined) |  |  |  |  |  |  |  | > 10 |  |  |  |  |  |  | 
CCC(=O)N1CCN(C(=O)c2ccccc2)C(COC)C1 (centres undefined) | ≥ 4 | ≥ 4 |  |  |  |  |  |  |  | Non-Toxic | 1 | Non-Toxic | Non-Toxic | 73.4 | 3 - 300
CCC(=O)N1CCN(C(=O)c2ccccc2)[C@H](CO)C1 |  |  |  |  |  |  |  |  |  |  | 1 |  |  | 58.8 | 
CCOC(=O)C1CN(S(=O)(=O)c2ccc(F)cc2)CCN1C(C)=O (centres undefined) | ≥ 4 | 0.617 | < 50 |  |  |  |  |  |  | Non-Toxic | 1 | Non-Toxic | Non-Toxic | 50.1 | 3 - 300
CCC(=O)N1CCN(C(=O)c2ccccc2)CC1COC (centres undefined) | ≥ 4 | ≥ 4 |  |  |  |  |  |  |  | Non-Toxic | 10 | Non-Toxic | Non-Toxic | 79.7 | 3 - 300
CC(=O)OC[C@H]1CN(C(C)=O)CCN1S(=O)(=O)c1ccc(F)cc1 |  |  |  |  |  |  |  |  |  |  | 1 |  |  | 70.6 | 
CCC(=O)N1CCN(C(=O)c2ccccc2)CC1CO (centres undefined) | ≥ 4 | ≥ 4 |  |  |  |  | Metabolite_Detected |  |  | Non-Toxic | 10 | Non-Toxic | Non-Toxic | 72.7 | 3 - 300

Now from value to compound, other results behind:

half-life at 1 µM [3] [h] | half-life at 1 µM [4] [h] | remaining at 1 h, 1 µM [11] [%] | Drug metabolism [12] | remaining at 2 h, 1 µM [13] [%] | Drug metabolism [14] | Drug metabolism [15] | SMILES | minimal effective dose [1] [mg/kg] | Time [2] [s] | Activity [5] | minimal effective dose [6] [mg/kg] | Activity [7] | Activity [8] | Time [9] [s] | Ratio [10]
≥ 4 | ≥ 4 |  |  |  |  |  | CC(=O)N1CCN(S(=O)(=O)c2ccc(F)cc2)CC1 | 0.01 |  |  |  |  |  |  | 
≥ 4 | ≥ 4 |  |  |  |  |  | COCC1CN(S(=O)(=O)c2ccc(F)cc2)CCN1C(C)=O (centres undefined) |  |  | Non-Toxic | > 10 | Non-Toxic | Non-Toxic |  | 
≥ 4 | ≥ 4 |  | Metabolite_Detected |  |  |  | CC(=O)N1CCN(S(=O)(=O)c2ccc(F)cc2)C(CO)C1 (centres undefined) |  |  | Non-Toxic | 1 | Non-Toxic | Non-Toxic | 66.2 | 3 - 300
≥ 4 | 0.5 |  |  | ≤ 10 | Metabolite_Detected |  | CC(=O)OCC1CN(S(=O)(=O)c2ccc(F)cc2)CCN1C(C)=O (centres undefined) |  |  | Non-Toxic | > 10 | Non-Toxic | Non-Toxic |  | 
≥ 4 | ≥ 4 |  |  |  |  |  | COCC1CN(C(C)=O)CCN1S(=O)(=O)c1ccc(F)cc1 (centres undefined) |  |  | Non-Toxic | 1 | Non-Toxic | Non-Toxic | 76.5 | 3 - 300
